Here are results for eight compounds from ChEMBL document CHEMBL3108754, “Herbicidin congeners, undecose nucleosides from an organic extract of Streptomyces sp. L-9-10” (J Nat Prod, 2014).

For series [1], the system named is HEK293. The experiment in a line: Cytotoxicity against HEK293 cells. The note with it: Homo sapiens. It counts as cell-based. The method in brief: (§1)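 HEK293 reporter cells were tested under the NF-κB assay conditions: TNF-α activation at 2 ng/mL and 6 h exposure to compounds. Values are cytotoxic IC50 or % survival at 50 μM.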
The test system of series [2] is HEK293. The series can be described thus: Inhibition of TNF-alpha-induced NF-kappaB activity in HEK293 cells assessed as cell survival at 50 uM after 6 hrs by luciferase reporter gene assay. The note with it: Homo sapiens. In kind it is cell-based. The method in brief:
as §1
(In a reporter assay the amount or activity of a reporter protein is the signal.)

Another series concerns Streptomyces. The experiment in a line: Antimicrobial activity against Streptomyces 85E at 80 ug/disk after 30 hrs by hyphae formation inhibition assay. In kind it is functional, organism-based.
Series [3] deals with HEK293. The experiment in a line: Inhibition of TNF-alpha-induced NF-kappaB activity in HEK293 cells at 50 uM after 6 hrs by luciferase reporter gene assay. Particulars: Homo sapiens. In kind it is cell-based. The essentials: (§2)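 Stable NF-κB luciferase reporter HEK293 cells were seeded at 20×10^3 cells/well in DMEM with 10% FBS, penicillin/streptomycin and 2 mM L-glutamine, grown 48 h, then given fresh medium and compounds. Cells were activated with human recombinant TNF-α at 2 ng/mL (0.14 nM) for 6 h, washed, lysed, and read by luciferase luminescence. Values are IC50 for inhibiting TNF-induced activity, or % inhibition at 50 μM.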

Another series deals with MCF7. The experiment in a line: Cytotoxicity against human MCF7 cells. In kind it is functional, cell-based.
The test system of series [4] is Radical scavenging activity. The experiment in a line: Antioxidant activity assessed as DPPH radical scavenging activity. In kind it is functional. On the technique in general: The DPPH test is a chemical assay of radical scavenging.
The target in series [5] is Nitric oxide synthase, inducible (Homo sapiens) (UniProt P35228). The series can be described thus: Inhibition of iNOS (unknown origin).
The nature of series [6]: Inhibition of TNF-alpha-induced NF-kappaB activity in HEK293 cells after 6 hrs by luciferase reporter gene assay. In kind it is cell-based. The note with it: Homo sapiens, HEK293, 6 h. The method in brief:
as §2

In the next series the test system is NF-kappaB. The experiment in a line: Selectivity ratio of IC50 for HEK293 cells to IC50 for NF-kappaB activity in HEK293 cells. It counts as ADME, cell-based. The note with it: human, read-out: Ratio IC50. The method in brief: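 HEK293 (Panomic) cells stably carrying an NF-κB luciferase reporter, grown in DMEM with 10% FBS, penicillin/streptomycin and 2 mM L-glutamine, seeded at 20×10^3 per well, then left 48 h. Medium renewed, cells given a range of compound concentrations plus TNF-α at 2 ng/mL (0.14 nM) for 6 h. Lysates read by luciferase luminescence. Cytotoxicity IC50 run under the same conditions.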

SMILES strings stand for the structures. Active and inactive are the calls of the source. The calls are words filed in the database; no cut-off is given here.

Sequence of Nitric oxide synthase, inducible (Homo sapiens) (P35228 whole entry): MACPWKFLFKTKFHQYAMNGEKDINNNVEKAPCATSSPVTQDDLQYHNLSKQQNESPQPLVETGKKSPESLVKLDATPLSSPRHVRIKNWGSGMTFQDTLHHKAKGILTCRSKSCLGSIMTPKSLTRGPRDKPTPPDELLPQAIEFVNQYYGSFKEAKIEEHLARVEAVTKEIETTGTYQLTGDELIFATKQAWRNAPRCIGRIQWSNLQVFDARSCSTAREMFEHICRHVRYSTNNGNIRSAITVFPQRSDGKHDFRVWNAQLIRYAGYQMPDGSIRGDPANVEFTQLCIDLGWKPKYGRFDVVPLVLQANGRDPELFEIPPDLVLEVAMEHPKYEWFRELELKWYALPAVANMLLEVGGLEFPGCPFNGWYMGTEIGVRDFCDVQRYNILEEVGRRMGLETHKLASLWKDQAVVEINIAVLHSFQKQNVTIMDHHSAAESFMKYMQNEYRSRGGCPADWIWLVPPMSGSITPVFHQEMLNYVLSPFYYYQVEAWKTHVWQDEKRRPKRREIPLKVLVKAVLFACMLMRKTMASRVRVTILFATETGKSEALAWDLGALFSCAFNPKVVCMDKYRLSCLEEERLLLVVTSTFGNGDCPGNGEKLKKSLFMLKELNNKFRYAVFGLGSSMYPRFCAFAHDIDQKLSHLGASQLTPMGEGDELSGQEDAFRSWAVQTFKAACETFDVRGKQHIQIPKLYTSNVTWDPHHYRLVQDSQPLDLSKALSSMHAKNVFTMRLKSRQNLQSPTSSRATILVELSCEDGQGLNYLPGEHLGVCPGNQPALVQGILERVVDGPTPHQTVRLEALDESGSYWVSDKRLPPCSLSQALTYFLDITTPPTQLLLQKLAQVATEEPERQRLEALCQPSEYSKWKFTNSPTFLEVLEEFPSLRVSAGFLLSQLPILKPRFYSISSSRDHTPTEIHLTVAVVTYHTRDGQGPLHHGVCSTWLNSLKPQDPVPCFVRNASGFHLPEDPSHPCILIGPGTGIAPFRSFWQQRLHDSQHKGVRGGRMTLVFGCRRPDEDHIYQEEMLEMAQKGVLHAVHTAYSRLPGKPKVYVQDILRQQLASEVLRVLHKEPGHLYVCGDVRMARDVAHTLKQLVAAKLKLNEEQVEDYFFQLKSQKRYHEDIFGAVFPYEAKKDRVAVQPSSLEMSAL

For `C/C=C(\CO)C(=O)O[C@H]1[C@H](O)[C@@H](C(=O)OC)O[C@@H]2C[C@H]3O[C@@H](n4cnc5c(N)ncnc54)[C@H](OC)[C@H]3O[C@]21O`, the concentration for half-maximal inhibition (IC50) was found to be 2.7 µM in the series with HEK293 [1] and 1.8 µM in [6]. Also, the cell survival in the series with HEK293 [2] turned out to be 45.8%. The result (in the series with Streptomyces; with MCF7; in series [4]) was inactive. Moreover, in the series with HEK293 [3], the inhibition is 80.9%. For the same compound, the inhibition result in series [5] is “inactive”.

With `COC(=O)[C@H]1O[C@@H]2C[C@H]3O[C@@H](n4cnc5c(N)ncnc54)[C@H](OC)[C@H]3O[C@@]2(O)[C@@H](O)[C@@H]1O`, the IC50 is greater than 50 µM in the series with HEK293 [1] and 2.9 µM in [6]. Moreover, the cell survival in the series with HEK293 [2] worked out at 95.6%. For the same compound, the result (with Streptomyces; with MCF7; in series [4]) was inactive. In the series with HEK293 [3], this compound gave an inhibition of 94.2%. Besides, the inhibition result in [5] is “inactive”.

Turning to `C/C=C(\C)C(=O)O[C@H]1[C@H](O)[C@@H](C(=O)OC)O[C@@H]2C[C@H]3O[C@@H](n4cnc5c(N)ncnc54)[C@H](O)[C@H]3O[C@]21O`, the IC50 in the series on HEK293 [1] was found to be 2.2 µM; in [6], 4.9 µM. Further, the cell survival in the series with HEK293 [2] turned out to be 42.3%. In addition, the outcome (in the series on Streptomyces; with MCF7; in series [4]) was inactive. Also, the inhibition in the series with HEK293 [3] stood at 92.4%. The inhibition result in [5] was “inactive”.

`Cc1ccc(S(=O)(=O)N[C@@H](Cc2ccccc2)C(=O)CCl)cc1` [TPCK]: the figures for the IC50 (in the series with HEK293 [1]; in [6]) were 11.1 µM and 3.8 µM, respectively. The selectivity ratio with NF-kappaB was 2.

Take `COC(=O)[C@@H]1CC(O)(O)[C@]2(O)O[C@@H]3[C@@H](OC)[C@H](n4cnc5c(N)ncnc54)O[C@@H]3C[C@H]2O1`: the values for the IC50 (in the series with HEK293 [1]; in series [6]) were 13.7 µM and 2.4 µM, respectively. Besides, the cell survival with HEK293 [2] is 45.1%. Also, the outcome (with Streptomyces; in the series on MCF7; in [4]) was inactive. The inhibition with HEK293 [3] was determined as 96.2%. Also, in [5], the inhibition result was “inactive”.

In the case of `COC(=O)[C@H]1O[C@@H]2C[C@H]3O[C@@H](n4cnc5c(N)ncnc54)[C@H](OC)[C@H]3O[C@@]2(O)[C@H](O)[C@@H]1O`, the IC50 with HEK293 [1] is 43.7 µM; in series [6] it was 3.2 µM. In addition, the cell survival in the series on HEK293 [2] was 53%. The result (with Streptomyces; in the series with MCF7; in series [4]) was inactive. In the series on HEK293 [3], this compound had an inhibition of 92.2%. Further, in series [5], the inhibition entry was “inactive”.

As for `C/C=C(\C)C(=O)O[C@H]1[C@H](O)[C@@H](C(=O)OC)O[C@@H]2C[C@H]3O[C@@H](n4cnc5c(N)ncnc54)[C@H](OC)[C@H]3O[C@]21O`, the results for the IC50 (with HEK293 [1]; in series [6]) were 2.3 µM and 0.5 µM, respectively. Besides, the cell survival in the series on HEK293 [2] was 59.8%. Besides, the outcome (in the series on Streptomyces; in the series with MCF7; in series [4]) was inactive. The compound also displayed an inhibition in the series on HEK293 [3] of 83.4%. Further, the inhibition result in series [5] is “inactive”.

Regarding `Cc1ccc(S(=O)(=O)/C=C/C#N)cc1`, the IC50 in the series with HEK293 [1] is 3.8 µM; in [6], 2 µM. Besides, the selectivity ratio in the series on NF-kappaB worked out at 2.

The IC50 is the midpoint of a concentration-inhibition curve. A high value points to weaker potency in that assay. A word on the inhibition: it is the change of the read-out against control, counted positive when it falls.
